Measurements reported in ChEMBL document CHEMBL1138987, “Development of cyclic gamma-MSH analogues with selective hMC3R agonist and hMC3R/hMC5R antagonist activities” (J Med Chem, 2006).
pEC50, pIC50: −log10 of the molar value.

How the values were obtained:
Melanocortin receptor 5 [1] = molecular target: T1, Melanocortin receptor 5 (Homo sapiens, UniProt P33032); test: Inhibitory activity against hMC5R transfected in HEK293 cells; type: cell-based
Method in brief: (§1)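 Competition binding on whole HEK293 cells stably expressing the human receptor, seeded 48 h prior. Binding buffer was MEM, 25 mM HEPES pH 7.4, 0.2% BSA, 1,10-phenanthroline, leupeptin and bacitracin. Cells washed and lysed, then gamma counted. IC50 from nonlinear least-squares fit; mean of two experiments in triplicate.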

Melanocortin receptor 3 [2] = molecular target: T2, Melanocortin receptor 3 (Homo sapiens, UniProt P41968); test: Activity against hMC3R transfected in HEK293 cells by intracellular cAMP accumulation; type: functional, cell-based
Method in brief: (§2)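 HEK293 cells stably transfected with human receptor, grown to confluence in MEM with 10% FBS, seeded 48 h before assay. Cells preincubated 1 min at 37 °C in EBSS with IBMX (0.5 mM stock). Peptide added (10^-10 to 10^-5 M), 3 min at 37 °C. Stopped with ice-cold Tris/EDTA, boiled, cAMP measured by competitive binding kit. EC50 from nonlinear least-squares fit; mean of two experiments in triplicate.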

[3] = molecular target: T3, Melanocyte-stimulating hormone receptor (Homo sapiens, UniProt Q01726); test: Activity against hMC1R transfected in HEK293 cells by intracellular cAMP accumulation; type: functional, cell-based; method in brief: as §2
[4] = molecular target: T3, Melanocyte-stimulating hormone receptor; test: Inhibitory activity against hMC1R transfected in HEK293 cells; type: cell-based; method in brief: as §1
Target sequence in this assay (Q01726 whole entry): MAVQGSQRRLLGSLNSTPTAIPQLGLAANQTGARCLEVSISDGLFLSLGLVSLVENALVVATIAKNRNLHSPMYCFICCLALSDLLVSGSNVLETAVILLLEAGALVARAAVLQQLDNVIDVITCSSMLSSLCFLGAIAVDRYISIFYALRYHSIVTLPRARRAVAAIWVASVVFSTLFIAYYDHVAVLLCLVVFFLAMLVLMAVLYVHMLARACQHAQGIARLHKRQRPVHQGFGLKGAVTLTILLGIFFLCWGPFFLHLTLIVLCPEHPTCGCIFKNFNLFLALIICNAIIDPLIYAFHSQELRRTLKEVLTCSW

Melanocortin receptor 3 [5] = molecular target: T2, Melanocortin receptor 3; test: Inhibitory activity against hMC3R transfected in HEK293 cells; type: cell-based; method in brief: as §1
Melanocortin receptor 4 [6] = molecular target: T4, Melanocortin receptor 4 (Homo sapiens, UniProt P32245); test: Inhibitory activity against hMC4R transfected in HEK293 cells; type: cell-based; method in brief: as §1
Melanocortin receptor 5 [7] = molecular target: T1, Melanocortin receptor 5; test: Activity against hMC5R transfected in HEK293 cells by intracellular cAMP accumulation; type: functional, cell-based; method in brief: as §2
Melanocortin receptor 4 [8] = molecular target: T4, Melanocortin receptor 4; test: Activity against hMC4R transfected in HEK293 cells by intracellular cAMP accumulation; type: functional, cell-based; method in brief: as §2

T2 sequence (P41968 whole entry): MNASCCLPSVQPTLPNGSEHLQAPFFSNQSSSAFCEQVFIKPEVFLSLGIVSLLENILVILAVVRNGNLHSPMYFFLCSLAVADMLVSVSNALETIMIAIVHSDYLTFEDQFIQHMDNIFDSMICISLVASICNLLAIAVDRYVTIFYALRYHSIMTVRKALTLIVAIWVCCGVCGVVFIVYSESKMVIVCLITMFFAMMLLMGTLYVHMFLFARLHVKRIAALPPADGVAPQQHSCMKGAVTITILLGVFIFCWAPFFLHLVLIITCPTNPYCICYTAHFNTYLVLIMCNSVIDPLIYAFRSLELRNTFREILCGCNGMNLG
T1 sequence (P33032 whole entry): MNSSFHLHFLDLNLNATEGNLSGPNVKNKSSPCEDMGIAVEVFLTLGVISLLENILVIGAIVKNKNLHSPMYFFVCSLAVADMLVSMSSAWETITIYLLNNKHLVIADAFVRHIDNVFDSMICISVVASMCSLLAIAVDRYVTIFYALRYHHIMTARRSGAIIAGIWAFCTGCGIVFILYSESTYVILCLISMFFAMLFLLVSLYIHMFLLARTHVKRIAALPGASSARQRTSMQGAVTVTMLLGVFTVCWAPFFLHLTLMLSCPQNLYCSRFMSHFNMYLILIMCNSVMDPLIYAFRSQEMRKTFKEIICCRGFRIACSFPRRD
T4 sequence (P32245 whole entry): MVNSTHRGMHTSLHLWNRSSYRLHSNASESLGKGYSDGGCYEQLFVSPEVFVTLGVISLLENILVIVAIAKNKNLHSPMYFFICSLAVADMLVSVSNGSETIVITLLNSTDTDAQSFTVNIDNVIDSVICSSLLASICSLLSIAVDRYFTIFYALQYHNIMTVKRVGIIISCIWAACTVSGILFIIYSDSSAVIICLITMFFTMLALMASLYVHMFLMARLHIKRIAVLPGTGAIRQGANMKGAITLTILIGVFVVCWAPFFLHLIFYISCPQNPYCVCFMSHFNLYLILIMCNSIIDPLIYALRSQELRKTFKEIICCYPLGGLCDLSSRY

| SMILES | pIC50 (Melanocortin receptor 5 [1]) | pEC50 (Melanocortin receptor 3 [2]) | pEC50 [3] | pIC50 [4] | pIC50 (Melanocortin receptor 3 [5]) | pIC50 (Melanocortin receptor 4 [6]) | pEC50 (Melanocortin receptor 5 [7]) | pEC50 (Melanocortin receptor 4 [8]) | %max (Melanocortin receptor 3 [2]) | %max [3] | %max (Melanocortin receptor 5 [7]) | %max (Melanocortin receptor 4 [8]) | Kb (Melanocortin receptor 3 [2]; read-out: pA2 (converted)) | Kb (Melanocortin receptor 5 [7]; read-out: pA2 (converted)) |
| --- | --- | --- | --- | --- | --- | --- | --- | --- | --- | --- | --- | --- | --- | --- |
| CCCC[C@@H]1NC(=O)CC[C@@H](C(N)=O)NC(=O)[C@H](Cc2c[nH]c3ccccc23)NC(=O)[C@H](CCCN=C(N)N)NC(=O)[C@@H](Cc2ccc3ccccc3c2)NC(=O)[C@H](CC(=O)O)NC1=O | 6.66 | < 5.00 | < 5.00 | < 5.00 | 6.09 | 6.77 | < 5.00 | < 5.00 | – | – | – | – | – | – |
| CCCC[C@@H]1NC(=O)CC[C@@H](C(N)=O)NC(=O)[C@H](Cc2c[nH]c3ccccc23)NC(=O)[C@H](CCCN=C(N)N)NC(=O)[C@@H](Cc2ccc3ccccc3c2)NC(=O)[C@H](CCC(=O)O)NC1=O | 7.36 | 5.55 | < 5.00 | < 5.00 | 6.85 | 7.47 | < 5.00 | < 5.00 | 7% | 0% | 0% | 0% | – | – |
| CCCC[C@@H]1NC(=O)CC[C@@H](C(N)=O)NC(=O)[C@H](Cc2c[nH]c3ccccc23)NC(=O)[C@H](CCCN=C(N)N)NC(=O)[C@@H](Cc2ccc3ccccc3c2)NC(=O)[C@H](CCCC)NC1=O | 8.42 | < 5.00 | < 6.00 | 5.52 | 8.22 | 7.80 | 6.70 | 6.47 | 0% | 0% | 10% | 31% | – | – |
| CCCC[C@@H]1NC(=O)CC[C@@H](C(N)=O)NC(=O)[C@H](Cc2c[nH]c3ccccc23)NC(=O)[C@H](CCCN=C(N)N)NC(=O)[C@@H](Cc2ccccc2)NC(=O)[C@@H](CCCN=C(N)N)NC1=O | – | – | – | – | – | – | – | – | 112% | 0% | 0% | 63% | – | – |
| CCCC[C@@H]1NC(=O)CC[C@@H](C(N)=O)NC(=O)[C@H](Cc2c[nH]c3ccccc23)NC(=O)[C@H](CCCN=C(N)N)NC(=O)[C@@H](Cc2ccc3ccccc3c2)NC(=O)[C@H](C(C)C)NC1=O | 8.66 | < 5.00 | < 5.00 | 5.40 | 8.77 | 6.74 | < 5.00 | 7.80 | 0% | 0% | 0% | 13% | 0.00398 µM | 0.002 µM |
| CCCC[C@@H]1NC(=O)CC[C@@H](C(N)=O)NC(=O)[C@H](Cc2c[nH]c3ccccc23)NC(=O)[C@H](CCCN=C(N)N)NC(=O)[C@@H](Cc2ccc3ccccc3c2)NC(=O)[C@H](CCCN=C(N)N)NC1=O | 8.64 | < 5.00 | < 5.00 | 5.82 | 8.59 | 7.11 | < 5.00 | 6.28 | – | – | – | – | – | – |
| CCCC[C@@H]1NC(=O)CC[C@@H](C(N)=O)NC(=O)[C@H](Cc2c[nH]c3ccccc23)NC(=O)[C@H](CCCN=C(N)N)NC(=O)[C@@H](Cc2ccccc2)NC(=O)[C@H](CCCC)NC1=O | 7.15 | 6.52 | < 5.00 | < 5.00 | 6.60 | 6.22 | < 5.00 | < 6.00 | 27% | 0% | 0% | 50% | – | – |
| CCCC[C@@H]1NC(=O)CC[C@@H](C(N)=O)NC(=O)[C@H](Cc2c[nH]c3ccccc23)NC(=O)[C@H](CCCN=C(N)N)NC(=O)[C@@H](Cc2ccccc2)NC(=O)[C@H]2CCCN2C1=O | – | – | – | – | – | – | – | – | 0% | 0% | 10% | 0% | – | – |
| CCCC[C@@H]1NC(=O)CC[C@@H](C(N)=O)NC(=O)[C@H](Cc2c[nH]c3ccccc23)NC(=O)[C@H](CCCN=C(N)N)NC(=O)[C@@H](Cc2ccc3ccccc3c2)NC(=O)[C@H](Cc2cnc[nH]2)NC1=O | 8.64 | < 5.00 | < 5.00 | < 5.00 | 7.92 | 7.00 | < 5.00 | < 5.00 | – | – | – | – | – | – |
| CCCC[C@@H]1NC(=O)CC[C@@H](C(N)=O)NC(=O)[C@H](Cc2c[nH]c3ccccc23)NC(=O)[C@H](CCCN=C(N)N)NC(=O)[C@@H](Cc2ccc3ccccc3c2)NC(=O)[C@H](CCC(N)=O)NC1=O | 8.85 | < 5.00 | < 6.00 | 6.00 | 8.85 | 7.19 | < 5.00 | 6.89 | 0% | 0% | 0% | 50% | – | – |
| CCCC[C@@H]1NC(=O)CC[C@@H](C(N)=O)NC(=O)[C@H](Cc2c[nH]c3ccccc23)NC(=O)[C@H](CCCN=C(N)N)NC(=O)[C@@H](Cc2ccccc2)NC(=O)[C@H](CC(=O)O)NC1=O | < 5.00 | < 5.00 | < 5.00 | < 5.00 | < 5.00 | 6.82 | < 5.00 | < 5.00 | 0% | 0% | 0% | 0% | – | – |
| CCCC[C@@H]1NC(=O)CC[C@@H](C(N)=O)NC(=O)[C@H](Cc2c[nH]c3ccccc23)NC(=O)[C@H](CCCN=C(N)N)NC(=O)[C@@H](Cc2ccccc2)NC(=O)[C@H](CCC(=O)O)NC1=O | 5.51 | 5.37 | < 5.00 | < 5.00 | 5.92 | < 5.00 | < 5.00 | < 5.00 | – | – | – | – | – | – |
| CCCC[C@@H]1NC(=O)CC[C@@H](C(N)=O)NC(=O)[C@H](Cc2c[nH]c3ccccc23)NC(=O)[C@H](CCCN=C(N)N)NC(=O)[C@@H](Cc2ccc3ccccc3c2)NC(=O)[C@H](Cc2c[nH]cn2)NC1=O | – | – | – | – | – | – | – | – | 0% | 0% | 0% | 0% | – | – |
| CCCC[C@@H]1NC(=O)CC[C@@H](C(N)=O)NC(=O)[C@H](Cc2c[nH]c3ccccc23)NC(=O)[C@H](CCCN=C(N)N)NC(=O)[C@@H](Cc2ccccc2)NC(=O)[C@@H]2CCCN2C1=O | 6.40 | < 5.00 | < 5.00 | < 5.00 | 5.57 | 5.57 | 6.07 | 5.00 | – | – | – | – | – | – |
| CCCC[C@@H]1NC(=O)CC[C@@H](C(N)=O)NC(=O)[C@H](Cc2c[nH]c3ccccc23)NC(=O)[C@H](CCCN=C(N)N)NC(=O)[C@@H](Cc2ccccc2)NC(=O)[C@H](CCC(N)=O)NC1=O | 6.30 | 5.77 | 6.00 | 6.00 | 6.57 | < 5.00 | 6.52 | < 5.00 | – | – | – | – | – | – |
| CCCC[C@@H]1NC(=O)CC[C@@H](C(N)=O)NC(=O)[C@H](Cc2c[nH]c3ccccc23)NC(=O)[C@H](CCCN=C(N)N)NC(=O)[C@@H](Cc2ccc3ccccc3c2)NC(=O)[C@@H]2CCCN2C1=O | 8.00 | < 5.00 | < 5.00 | < 5.00 | 7.89 | 6.00 | < 5.00 | < 5.00 | 0% | 0% | 0% | 0% | – | – |
| CCCC[C@@H]1NC(=O)CC[C@@H](C(N)=O)NC(=O)[C@H](Cc2c[nH]c3ccccc23)NC(=O)[C@H](CCCN=C(N)N)NC(=O)[C@@H](Cc2ccccc2)NC(=O)[C@@H](CCC(N)=O)NC1=O | – | – | – | – | – | – | – | – | 60% | 20% | 8% | 0% | – | – |
| CCCC[C@@H]1NC(=O)CC[C@@H](C(N)=O)NC(=O)[C@H](Cc2c[nH]c3ccccc23)NC(=O)[C@H](CCCN=C(N)N)NC(=O)[C@@H](Cc2ccc3ccccc3c2)NC(=O)[C@@H](CC(=O)O)NC1=O | – | – | – | – | – | – | – | – | 0% | 0% | 0% | 0% | – | – |
| CCCC[C@@H]1NC(=O)CC[C@@H](C(N)=O)NC(=O)[C@H](Cc2c[nH]c3ccccc23)NC(=O)[C@H](CCCN=C(N)N)NC(=O)[C@@H](Cc2ccccc2)NC(=O)[C@@H](CCC(=O)O)NC1=O | – | – | – | – | – | – | – | – | 54% | 0% | 0% | 0% | – | – |
| CCCC[C@@H]1NC(=O)CC[C@@H](C(N)=O)NC(=O)[C@H](Cc2c[nH]c3ccccc23)NC(=O)[C@H](CCCN=C(N)N)NC(=O)[C@@H](Cc2ccc3ccccc3c2)NC(=O)[C@@H](CCCN=C(N)N)NC1=O | – | – | – | – | – | – | – | – | 0% | 0% | 0% | 10% | – | – |
| CCCC[C@@H]1NC(=O)CC[C@@H](C(N)=O)NC(=O)[C@H](Cc2c[nH]c3ccccc23)NC(=O)[C@H](CCCN=C(N)N)NC(=O)[C@@H](Cc2ccccc2)NC(=O)[C@H](Cc2c[nH]cn2)NC1=O | 7.00 | 7.43 | < 5.00 | < 5.00 | 6.25 | 6.77 | < 5.00 | 5.70 | 147% | 0% | 0% | 48% | – | – |
| CCCC[C@@H]1NC(=O)CC[C@@H](C(N)=O)NC(=O)[C@H](Cc2c[nH]c3ccccc23)NC(=O)[C@H](CCCN=C(N)N)NC(=O)[C@@H](Cc2ccccc2)NC(=O)[C@H](CCCN=C(N)N)NC1=O | 7.17 | 8.92 | < 5.00 | 5.85 | 6.85 | 6.57 | < 5.00 | 6.76 | – | – | – | – | – | – |
